Experimental findings from ChEMBL document CHEMBL4219120, “Synthesis and SAR study of new hydroxy and chloro-substituted 2,4-diphenyl 5H-chromeno[4,3-b]pyridines as selective topoisomerase IIα-targeting anticancer agents” (Bioorg Med Chem, 2018) are described below.

pIC50: −log10 of the molar value. Activity calls are given as the source filed them. No cut-off for these calls is given here.

In assay [1] the target is DNA topoisomerase 2-alpha (Homo sapiens) (UniProt P11388). The experiment in a line: Inhibition of recombinant human topoisomerase 2alpha assessed as decrease in relaxation of supercoiled pBR322 DNA at 100 uM after 30 mins by agarose gel electrophoresis relative to control. The method in brief:
(§1)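 Recombinant human topo IIα (1 unit) with 100 ng supercoiled pBR322 in 10 mM Tris-HCl pH 7.9, 50 mM NaCl, 50 mM KCl, 5 mM MgCl2, 1 mM EDTA, 1 mM ATP, 15 µg/mL BSA, 30 min at 37 °C. Quenched with 7 mM EDTA. 0.8% agarose/TAE gel, 50 V, 1 h; EtBr stain; UV densitometry. Compounds came from 20 mM DMSO stocks. 20 µM was tested only when inhibition at 100 µM exceeded 30%. Etoposide was the positive control.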

Assay [2] shares this target. The experiment in a line: Inhibition of recombinant human topoisomerase 2alpha assessed as decrease in relaxation of supercoiled pBR322 DNA at 20 uM after 30 mins by agarose gel electrophoresis relative to control. A digest of the protocol:
as §1

Assay [3] concerns the target T1, DNA topoisomerase 1 (Homo sapiens) (UniProt P11387).
T1 sequence (whole entry): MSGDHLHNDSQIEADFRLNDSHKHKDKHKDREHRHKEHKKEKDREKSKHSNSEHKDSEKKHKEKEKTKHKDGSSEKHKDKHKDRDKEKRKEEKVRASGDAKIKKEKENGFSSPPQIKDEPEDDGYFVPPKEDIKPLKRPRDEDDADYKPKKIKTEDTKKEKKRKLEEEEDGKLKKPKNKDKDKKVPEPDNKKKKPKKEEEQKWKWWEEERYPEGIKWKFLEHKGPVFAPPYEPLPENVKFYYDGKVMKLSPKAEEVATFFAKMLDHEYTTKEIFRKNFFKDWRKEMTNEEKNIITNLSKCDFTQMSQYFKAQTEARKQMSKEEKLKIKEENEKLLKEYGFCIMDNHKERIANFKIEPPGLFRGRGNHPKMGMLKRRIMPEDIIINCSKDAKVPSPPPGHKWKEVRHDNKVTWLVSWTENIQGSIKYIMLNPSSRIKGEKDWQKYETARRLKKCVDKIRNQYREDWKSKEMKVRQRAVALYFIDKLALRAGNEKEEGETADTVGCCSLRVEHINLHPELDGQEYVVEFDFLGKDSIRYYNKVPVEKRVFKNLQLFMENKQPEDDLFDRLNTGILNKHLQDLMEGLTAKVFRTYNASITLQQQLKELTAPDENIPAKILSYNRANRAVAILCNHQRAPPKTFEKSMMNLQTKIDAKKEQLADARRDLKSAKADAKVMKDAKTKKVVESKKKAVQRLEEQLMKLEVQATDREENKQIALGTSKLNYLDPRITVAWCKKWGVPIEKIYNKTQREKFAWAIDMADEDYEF
The experiment in a line: Inhibition of recombinant human topoisomerase 1 assessed as decrease in relaxation of supercoiled pBR322 DNA at 100 uM after 30 mins by agarose gel electrophoresis relative to control. The method in brief:
(§2)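 Supercoiled pBR322 (100 ng) with 1 unit recombinant human topo I in 10 mM Tris-HCl pH 7.9, 150 mM NaCl, 0.1% BSA, 0.1 mM spermidine, 5% glycerol, 30 min at 37 °C. Stopped with SDS/dye stop solution. Run on 0.8% agarose in TAE, 50 V, 1 h; EtBr-stained; bands quantitated under UV. Compounds came from 20 mM DMSO stocks. 20 µM was tested only when inhibition at 100 µM exceeded 30%. Camptothecin was the positive control.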

Assay [4] relates to HCT-15. The experiment in a line: Antiproliferative activity against human HCT15 cells after 72 hrs by CCK-8 assay. It is filed as functional, cell-based. To be noted: HCT-15, 72 h. A digest of the protocol:
(§3)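 Cells seeded at 2-4 x 10^4 per well and grown overnight in medium with 10% FBS (37 °C, 5% CO2). After 4 h FBS starvation, medium was replaced with medium containing graded compound concentrations for 72 h. CCK-8 was added for 4 h more, then absorbance read at 450 nm. IC50 came from a four-parameter logistic fit. Mean ± S.D. of three experiments, each in triplicate.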

For assay [5], the system named is T47D. The experiment in a line: Antiproliferative activity against human T47D cells after 72 hrs by CCK-8 assay. It is filed as functional, cell-based. A digest of the protocol: as §3
(Tetrazolium dyes change colour on reduction, which living cells bring about.)

For assay [6], the system named is HeLa. Kind of assay: Antiproliferative activity against human HeLa cells after 72 hrs by CCK-8 assay. The class given is functional, cell-based. The method in brief: as §3
Assay [7] deals with DNA topoisomerase 2-alpha (Homo sapiens) (UniProt P11388). Kind of assay: Potency index, ratio of compound effect for recombinant human topoisomerase 2alpha to etoposide effect for recombinant human topoisomerase 2alpha at 20 uM.
The target is the same in assay [8]. The experiment in a line: Inhibition of recombinant human topoisomerase 2alpha assessed as decrease in relaxation of supercoiled pBR322 DNA at 100 uM after 30 mins by agarose gel electrophoresis relative to etoposide.
For assay [9] the target is unchanged. Kind of assay: Inhibition of recombinant human topoisomerase 2alpha assessed as decrease in relaxation of supercoiled pBR322 DNA at 20 uM after 30 mins by agarose gel electrophoresis relative to etoposide.
Assay [10] concerns the target T1, DNA topoisomerase 1 (Homo sapiens). Kind of assay: Inhibition of recombinant human topoisomerase 1 assessed as decrease in relaxation of supercoiled pBR322 DNA at 100 uM after 30 mins by agarose gel electrophoresis relative to camptothecin.
For assay [11] the target is unchanged. The experiment in a line: Inhibition of recombinant human topoisomerase 1 assessed as decrease in relaxation of supercoiled pBR322 DNA at 20 uM after 30 mins by agarose gel electrophoresis relative to control. The method in brief: as §2
For assay [12] the target is unchanged. Kind of assay: Inhibition of recombinant human topoisomerase 1 assessed as decrease in relaxation of supercoiled pBR322 DNA at 20 uM after 30 mins by agarose gel electrophoresis relative to camptothecin.
Assay [13] deals with HeLa. Kind of assay: Potency index, ratio of etoposide IC50 to compound IC50 for human HeLa cells. The class given is functional.
The subject of assay [14] is HeLa. The experiment in a line: Potency index, ratio of adriamycin IC50 to compound IC50 for human HeLa cells. It is filed as functional.

Sequence of DNA topoisomerase 2-alpha (Homo sapiens) (P11388 whole entry): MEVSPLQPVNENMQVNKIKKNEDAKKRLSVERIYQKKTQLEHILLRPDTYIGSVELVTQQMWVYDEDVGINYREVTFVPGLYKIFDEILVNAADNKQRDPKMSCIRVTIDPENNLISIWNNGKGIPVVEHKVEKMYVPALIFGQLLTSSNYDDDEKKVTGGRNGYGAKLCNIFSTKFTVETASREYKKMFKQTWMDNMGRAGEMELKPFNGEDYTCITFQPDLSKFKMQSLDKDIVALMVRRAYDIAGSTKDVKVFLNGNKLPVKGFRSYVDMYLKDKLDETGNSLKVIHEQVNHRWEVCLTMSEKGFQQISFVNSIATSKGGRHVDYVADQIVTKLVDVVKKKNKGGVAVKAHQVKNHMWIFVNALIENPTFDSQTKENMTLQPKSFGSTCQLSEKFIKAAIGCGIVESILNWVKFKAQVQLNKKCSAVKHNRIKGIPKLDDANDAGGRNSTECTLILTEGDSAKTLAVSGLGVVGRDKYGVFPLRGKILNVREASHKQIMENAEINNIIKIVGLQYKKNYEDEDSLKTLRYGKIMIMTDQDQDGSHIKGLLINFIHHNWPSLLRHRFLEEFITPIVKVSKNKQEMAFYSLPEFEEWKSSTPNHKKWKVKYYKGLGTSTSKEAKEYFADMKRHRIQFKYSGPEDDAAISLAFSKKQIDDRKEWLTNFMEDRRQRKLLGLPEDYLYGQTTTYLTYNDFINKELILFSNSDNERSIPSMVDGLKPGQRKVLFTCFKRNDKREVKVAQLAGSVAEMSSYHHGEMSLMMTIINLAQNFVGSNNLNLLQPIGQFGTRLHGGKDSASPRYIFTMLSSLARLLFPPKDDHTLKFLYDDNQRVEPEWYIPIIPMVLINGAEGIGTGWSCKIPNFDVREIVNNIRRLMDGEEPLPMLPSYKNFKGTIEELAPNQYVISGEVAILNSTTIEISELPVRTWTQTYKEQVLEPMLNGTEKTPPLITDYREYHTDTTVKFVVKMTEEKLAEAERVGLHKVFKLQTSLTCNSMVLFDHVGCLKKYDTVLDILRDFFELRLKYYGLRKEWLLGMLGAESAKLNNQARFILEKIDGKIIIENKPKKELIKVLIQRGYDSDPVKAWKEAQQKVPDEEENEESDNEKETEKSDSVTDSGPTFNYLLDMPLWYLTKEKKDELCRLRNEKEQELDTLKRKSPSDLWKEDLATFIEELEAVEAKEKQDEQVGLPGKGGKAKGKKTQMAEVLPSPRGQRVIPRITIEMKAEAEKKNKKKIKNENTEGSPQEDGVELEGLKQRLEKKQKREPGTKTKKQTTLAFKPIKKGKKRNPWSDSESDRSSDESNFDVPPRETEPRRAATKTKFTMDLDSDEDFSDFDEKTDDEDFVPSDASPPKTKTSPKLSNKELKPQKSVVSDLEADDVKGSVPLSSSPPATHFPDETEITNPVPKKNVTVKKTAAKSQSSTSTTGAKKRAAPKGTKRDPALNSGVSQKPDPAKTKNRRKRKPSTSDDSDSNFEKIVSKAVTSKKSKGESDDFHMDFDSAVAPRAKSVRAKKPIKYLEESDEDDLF

`Oc1ccc(-c2cc(-c3ccccc3Cl)nc3c2COc2ccccc2-3)cc1`: the inhibition in [1] came out at 82.7%; in assay [2], 74.5%. The inhibition result in assay [3] was “inactive”. Also, the results for the pIC50 in assay [4], in [5] and in [6] were 5.76, 6.12 and 5.68, respectively. In addition, the Ratio in assay [7] was 2. For the same molecule, the values for the fold change (FC) in assay [8] and in assay [9] were 1.24 and 2.1, respectively. The “fold change (FC)” value in [10] is “inactive”.

`Oc1ccc(-c2cc(-c3ccc(Cl)cc3)c3c(n2)-c2ccccc2OC3)cc1`: the inhibition in assay [1] worked out at 100%; in assay [2], 19.9%; in [3], 38.5%; in assay [11], 1.7%. In addition, the pIC50 in [4] is 5.73; in assay [5] it was 5.86; in assay [6] it was 5.68.

For `Oc1cccc(-c2cc(-c3ccccc3Cl)nc3c2COc2ccccc2-3)c1`, the inhibition in [1] was found to be 90.8%; in assay [2] it was 57.3%; in assay [3] it was 79.1%; in assay [11], 1.7%. For the same molecule, the pIC50 in assay [4] was 6.06; in assay [5], 6.15; in [6], 5.60. Also, the fold change (FC) in assay [8] is 1.37; in assay [9], 1.61; in assay [10], 0.99; in assay [12] it was 0.05.

In the case of `Oc1cccc(-c2cc(-c3cccc(Cl)c3)nc3c2COc2ccccc2-3)c1`, the values for the inhibition in assay [1], in assay [2] and in [3] were 84%, 63.7% and 30%, respectively. Besides, in [11], the inhibition result was “inactive”. Moreover, the pIC50 was 5.67 in assay [4], 6.14 in [5] and 6.17 in assay [6]. Also, the results for the fold change (FC) in [8], in assay [9] and in assay [10] were 1.26, 1.79 and 0.36, respectively. The “fold change (FC)” value in assay [12] was “inactive”.

In the case of `Oc1ccc(-c2cc(-c3cccc(Cl)c3)c3c(n2)-c2ccccc2OC3)cc1`, the inhibition in assay [1] was 79.5%; in assay [2], 12.1%; in assay [3], 22.8%. For the same molecule, the pIC50 is 5.47 in assay [4], 5.90 in [5] and 6.18 in [6]. The “Ratio IC50” value is on record as 15.2 in assay [13] and 2.6 in assay [14].

In the case of `Oc1ccc(-c2cc(-c3ccccc3Cl)c3c(n2)-c2ccccc2OC3)cc1`, the inhibition is 63.5% in assay [1], 48.1% in [2] and 56.1% in assay [3]. For the same molecule, the inhibition entry in assay [11] was “inactive”. Besides, the pIC50 in assay [4] is 5.33; in [5], 6.03; in [6] it was 6.17.

On to `Oc1ccccc1-c1cc(-c2cccc(Cl)c2)nc2c1oc1ccccc12`, for which the fold change (FC) in [8] amounted to 0.97; in [9], 0.91; in [10], 1.01; in assay [12] it was 0.38.

A word on the inhibition: it is the share of the control response that was lost under treatment. The term pIC50 denotes the negative decadic logarithm of the IC50, by convention in mol/L.
